Molecules are shown by their SMILES.

In one data set the test system is Staphylococcus aureus. Nature of the data set: Antibacterial activity against Staphylococcus aureus ATCC 29213 assessed as reduction in bacterial growth incubated for 16 to 20 hrs by CLSI-based broth microdilution method. The class given is functional. Conditions: time 16-20 hrs. The method in brief:
(§1)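 Broth microdilution following CLSI, in cation-adjusted Mueller-Hinton broth. Inoculum from a 4-6 h culture (~10^8 CFU/mL), diluted to ~10^6 CFU/mL. Water stocks were serially diluted in MHB (256 to 0.5 µg/mL) and mixed 1:1 with the inoculum. Plates ran 16-20 h at 37 °C. MIC was read visually. Each concentration was tested in duplicate, and the experiment was repeated at least twice.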

Data set [1] can be described thus: Solubility of the compound in water at room temperature. Conditions: buffer. It is filed as physicochemical.
Another data set concerns Escherichia coli. The experiment in a line: Antibacterial activity against Escherichia coli ATCC 25922 assessed as reduction in bacterial growth incubated 16 to 20 hrs by CLSI-based broth microdilution method. The class given is functional. As to conditions: time 16-20 hrs. The essentials: as §1
Background: Dilution methods test growth across graded concentrations, often in twofold steps.

The next data set has as its system Enterococcus faecalis. Nature of the data set: Antibacterial activity against Enterococcus faecalis ATCC 29212 assessed as reduction in bacterial growth incubated 16 to 20 hrs by CLSI-based broth microdilution method. It is filed as functional. Conditions: time 16-20 hrs. The essentials: as §1
A further data set has as its system Salmonella enterica. The experiment in a line: Antibacterial activity against Salmonella enterica ATCC 8387 assessed as reduction in bacterial growth incubated for 16 to 20 hrs by CLSI-based broth microdilution method. The class given is functional. As to conditions: time 16-20 hrs. The essentials:
as §1

For orientation: MIC means the lowest concentration that inhibits growth of the organism. For `CCCCCCCCN(C[C@H]1CN(c2ccc(N3CCOCC3)c(F)c2)C(=O)O1)C(=O)[C@@H](N)CCCCN.Cl.Cl`, the MIC in the data set on Staphylococcus aureus was determined as 32 µg/mL; in the data set on Escherichia coli, 128 µg/mL; with Enterococcus faecalis, 64 µg/mL; with Salmonella enterica, 128 µg/mL. Also, the solubility result in data set [1] was “Soluble”.

Consider `CCCC[N+](C)(C)CC(=O)NC[C@H]1CN(c2ccc(N3CCOCC3)c(F)c2)C(=O)O1.[Cl-]`, for which the MIC in the data set on Staphylococcus aureus, in the data set on Escherichia coli, in the data set with Enterococcus faecalis and with Salmonella enterica was over 128 µg/mL throughout. Also, the solubility result in data set [1] was “Soluble”.

With `CCCCCCCN(C[C@H]1CN(c2ccc(N3CCOCC3)c(F)c2)C(=O)O1)C(=O)[C@@H](N)CCCN=C(N)N.Cl.Cl.Cl`, the MIC was 64 µg/mL in the data set on Staphylococcus aureus, 128 µg/mL with Escherichia coli, 128 µg/mL with Enterococcus faecalis and over 128 µg/mL with Salmonella enterica. Further, in data set [1], the solubility entry is “Soluble”.

In the case of `CCCCCCCCCCN(C[C@H]1CN(c2ccc(N3CCOCC3)c(F)c2)C(=O)O1)C(=O)[C@@H](N)CCCCN.Cl.Cl`, the MIC in the data set on Staphylococcus aureus came to 4 µg/mL; in the data set on Escherichia coli it was 32 µg/mL; in the data set on Enterococcus faecalis it was 8 µg/mL; in the data set with Salmonella enterica it was 32 µg/mL. Also, in data set [1], the solubility result is “Soluble”.

As for `CCCCCCCN(C[C@H]1CN(c2ccc(N3CCOCC3)c(F)c2)C(=O)O1)C(=O)[C@@H](N)CCCCN.Cl.Cl`, the MIC was 128 µg/mL with Staphylococcus aureus, over 128 µg/mL with Escherichia coli, 128 µg/mL with Enterococcus faecalis and over 128 µg/mL in the data set on Salmonella enterica. Besides, in data set [1], the solubility result was “Soluble”.

In the case of `CCCCCCCCCCCCCCCCCC[N+](C)(C)CC(=O)NC[C@H]1CN(c2ccc(N3CCOCC3)c(F)c2)C(=O)O1.[Cl-]`, the MIC in the data set on Staphylococcus aureus is 4 µg/mL; in the data set with Escherichia coli, over 128 µg/mL; in the data set on Enterococcus faecalis it was 16 µg/mL; in the data set with Salmonella enterica it was over 128 µg/mL. Further, the solubility result in data set [1] is given as “Soluble”.

Turning to `CCCCCCCCC[N+](C)(C)CC(=O)NC[C@H]1CN(c2ccc(N3CCOCC3)c(F)c2)C(=O)O1.[Cl-]`, the MIC was 8 µg/mL in the data set on Staphylococcus aureus, 32 µg/mL in the data set on Escherichia coli, 16 µg/mL with Enterococcus faecalis and 32 µg/mL with Salmonella enterica. Besides, the solubility entry in data set [1] is “Soluble”.

Values taken from ChEMBL document CHEMBL4673214, “Synthesis and antibacterial bioactivities of cationic deacetyl linezolid amphiphiles” (Eur J Med Chem, 2018).
